Values after ≈ are worked out from the molar mass of the structure shown.
Key:
Enterococcus faecalis [1] = assay: Serum effect on MIC of compound was measured against Enterococcus faecalis as ratio of MIC value in presence and absence of 50% fetal calf serum; assay type: functional
How it was run: (§1)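 Broth microdilution MIC was repeated with 50% fetal calf serum added to the growth medium (LB for S. aureus, brain-heart infusion broth for E. faecalis). The inoculum was (3-7) × 10^5 CFU/mL in 1% DMSO, incubated at 37 °C for 16-24 h, and read by OD600. The serum effect is the MIC with serum relative to the MIC without serum.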

[2] = biological target: DNA polymerase III PolC-type (Bacillus subtilis (strain 168), UniProt P13267); assay: Inhibitory concentration against Bacillus subtilis DNA polymerase IIIC using [3H]dTMP 250 pM (30 degree C for 10 min)
Sequence of DNA polymerase III PolC-type (P13267 whole entry, the tested form may be a part): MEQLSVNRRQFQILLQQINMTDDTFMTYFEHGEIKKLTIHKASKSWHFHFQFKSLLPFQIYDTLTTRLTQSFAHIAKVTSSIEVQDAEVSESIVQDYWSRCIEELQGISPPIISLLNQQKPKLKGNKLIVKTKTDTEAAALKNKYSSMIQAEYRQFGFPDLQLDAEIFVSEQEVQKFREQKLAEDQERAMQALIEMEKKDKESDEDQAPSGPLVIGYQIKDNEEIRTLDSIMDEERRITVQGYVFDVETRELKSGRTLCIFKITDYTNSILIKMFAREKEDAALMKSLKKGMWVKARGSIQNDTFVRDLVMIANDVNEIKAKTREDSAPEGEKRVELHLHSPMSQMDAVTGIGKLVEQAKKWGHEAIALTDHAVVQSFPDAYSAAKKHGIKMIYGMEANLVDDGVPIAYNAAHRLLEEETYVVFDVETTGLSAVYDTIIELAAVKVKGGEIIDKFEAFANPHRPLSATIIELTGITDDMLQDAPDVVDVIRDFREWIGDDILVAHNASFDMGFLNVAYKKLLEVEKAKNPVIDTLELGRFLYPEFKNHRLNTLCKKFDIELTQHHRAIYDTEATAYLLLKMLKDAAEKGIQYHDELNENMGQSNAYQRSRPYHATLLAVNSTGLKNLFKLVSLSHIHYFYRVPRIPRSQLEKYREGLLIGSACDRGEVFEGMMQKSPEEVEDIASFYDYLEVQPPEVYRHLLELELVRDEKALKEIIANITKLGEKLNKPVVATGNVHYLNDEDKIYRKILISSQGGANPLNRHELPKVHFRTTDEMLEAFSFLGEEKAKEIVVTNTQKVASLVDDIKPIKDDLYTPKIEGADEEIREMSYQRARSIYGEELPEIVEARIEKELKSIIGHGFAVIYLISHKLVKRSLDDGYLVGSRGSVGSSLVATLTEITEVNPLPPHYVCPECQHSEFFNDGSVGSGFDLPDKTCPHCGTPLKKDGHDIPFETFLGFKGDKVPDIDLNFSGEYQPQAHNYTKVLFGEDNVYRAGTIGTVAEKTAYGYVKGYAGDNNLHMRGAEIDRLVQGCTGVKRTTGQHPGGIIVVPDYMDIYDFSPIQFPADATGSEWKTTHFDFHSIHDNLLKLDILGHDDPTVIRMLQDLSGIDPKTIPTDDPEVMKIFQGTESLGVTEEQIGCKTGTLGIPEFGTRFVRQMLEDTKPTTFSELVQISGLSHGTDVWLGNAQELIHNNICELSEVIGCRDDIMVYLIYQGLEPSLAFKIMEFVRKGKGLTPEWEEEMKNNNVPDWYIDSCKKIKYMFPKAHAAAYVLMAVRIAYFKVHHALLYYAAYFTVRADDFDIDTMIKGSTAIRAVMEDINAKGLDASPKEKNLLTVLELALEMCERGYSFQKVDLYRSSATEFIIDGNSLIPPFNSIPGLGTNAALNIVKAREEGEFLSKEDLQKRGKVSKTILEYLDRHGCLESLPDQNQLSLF
How it was run: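 Homogeneous recombinant B. subtilis pol IIIC, 0.025-0.06 units, acted on activated calf thymus DNA with Mg2+, DTT, glycerol, dATP, dCTP, dTTP and [3H]dTTP, without dGTP. Compounds were serially diluted from DMSO. Reactions ran 10 min at 30 °C, were stopped with TCA-pyrophosphate, and the filter-collected precipitate was scintillation counted. Apparent Ki was read directly from this truncated assay; average standard deviation ±44%.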

[3] = Half life in mouse after peroral administration at 200 mg/kg; assay type: ADME, organism-based; set-up: dose 200 mg/kg, route oral; details: in vivo, po
How it was run: (§2)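 A single 200 mg/kg gavage dose in KOH-neutralized PBS was given to male Swiss-Webster mice. Blood was taken by cardiac puncture under halothane before dosing and at 15, 30, 60, 120 and 180 min. Heparinized plasma was deproteinized with equal-volume MeCN and quantified by C18 HPLC (282 nm) against a standard curve from compound-spiked plasma.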

Enterococcus faecium [4] = assay: In vitro minimum inhibitory concentration against Enterococcus fecium upon incubation at 37 degree C for 16 to 24 hr by dissolving in DMSO (1%); assay type: functional
How it was run: (§3)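 Broth microdilution (modified NCCLS M7-A4). Enterococci grown to log phase in brain-heart infusion broth, seeded at (3-7) × 10⁵ CFU/mL. Compounds 2-fold diluted from DMSO stocks, 20 to 1.25 µg/mL, final 1% DMSO, in duplicate. Incubated 37 °C, 16-24 h, with shaking. OD600 read.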

Enterococcus faecium [5] = assay: In vitro minimum inhibitory concentration against Vancomycin resistant Enterococci faecium upon incubation at 37 degree C for 16 to 24 hr by dissolving in DMSO (1%); assay type: functional; how it was run: as §3
[6] = Area under the plasma concentration curve determined in mouse after peroral administration at 200 mg/kg; assay type: ADME, organism-based; set-up: dose 200 mg/kg, route oral; details: in vivo, po; how it was run: as §2
Staphylococcus aureus [7] = assay: In vitro minimum inhibitory concentration against Methicillin-resistant Staphylococcus aureus upon incubation at 37 degree C for 16 to 24 hr by dissolving in DMSO (1%); assay type: functional
How it was run: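 Broth microdilution (modified NCCLS M7-A4). Staphylococci grown to log phase in Luria broth, seeded at (3-7) × 10⁵ CFU/mL. Compounds 2-fold diluted from DMSO stocks, 20 to 1.25 µg/mL, final 1% DMSO, in duplicate. Incubated 37 °C, 16-24 h, with shaking. OD600 read.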

[8] = Maximum time taken to reach Cmax was determined in mouse after peroral administration at 200 mg/kg; assay type: ADME, organism-based; set-up: dose 200 mg/kg, route oral; details: in vivo, po; how it was run: as §2
[9] = Area under the plasma concentration curve determined in mouse after subcutaneous administration at 400 mg/kg; assay type: ADME, organism-based; set-up: dose 400 mg/kg, route subcutaneous; details: in vivo, sc
How it was run: (§4)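 Male Swiss-Webster mice got single sc doses of 20 or 60 mg/kg in 30% aqueous HP-β-cyclodextrin, or 20, 200 or 400 mg/kg in KOH-neutralized PBS. Groups of three were bled by cardiac puncture before dosing and at 5, 15, 30, 60, 120 and 180 min, plus 360 min at 400 mg/kg. Plasma drug was measured by C18 reverse-phase HPLC at 282 nm against a spiked-plasma standard curve.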

[10] = Maximum plasma concentration in mouse after peroral administration at 200 mg/kg; assay type: ADME, organism-based; set-up: dose 200 mg/kg, route oral; details: po; how it was run: as §2
Staphylococcus aureus [11] = assay: Effect on survival of staphylococcus aureus (Smith) ip-infected mice at a concentration 10 mg/kg; assay type: functional
How it was run: (§5)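 Male pathogen-free Swiss-Webster mice (20-24 g), groups of five, infected ip with ca. 10⁸ CFU log-phase S. aureus Smith (grown 37 °C in LB, washed, in 0.5 mL LB). Single ip dose 15 min post-infection, in 10% DMSO/peanut oil or PBS. Survivors counted at 72 h post-infection.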

[12] = Area under the plasma concentration curve determined in mouse after intravenous administration at 20 mg/kg; assay type: ADME, organism-based; set-up: dose 20 mg/kg, route intravenous; details: in vivo
How it was run: (§6)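 Male Swiss-Webster mice (20-24 g) got a 20 mg/kg tail-vein iv bolus, either in 30% aqueous HP-β-cyclodextrin or in PBS neutralized with KOH. Groups of three were bled by cardiac puncture under halothane before dosing and at 2, 5, 15, 30, 60 and 120 min. Heparinized plasma was MeCN-treated and run on C18 HPLC at 282 nm against a spiked-plasma standard curve.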

Staphylococcus aureus [13] = assay: Serum effect on MIC against Staphylococcus aureus (Smith) as ratio of MIC value in presence and absence of 50% fetal calf serum; assay type: functional; how it was run: as §1
[14] = Area under the plasma concentration curve determined in mouse after subcutaneous administration at 200 mg/kg; assay type: ADME, organism-based; set-up: dose 200 mg/kg, route subcutaneous; details: in vivo, sc; how it was run: as §4
[15] = Area under the plasma concentration curve determined in mouse after subcutaneous administration at 20 mg/kg; assay type: ADME, organism-based; set-up: dose 20 mg/kg, route subcutaneous; details: in vivo, sc; how it was run: as §4
Enterococcus faecalis [16] = assay: In vitro minimum inhibitory concentration against Enterococcus faecalis upon incubation at 37 degree C for 16 to 24 hr by dissolving in DMSO (1%); assay type: functional
How it was run: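 Log-phase E. faecalis was grown in brain-heart infusion broth and seeded at (3-7) × 10^5 CFU/mL. Duplicate 2-fold dilutions ran from 20 to 1.25 µg/mL, final 1% DMSO. After 16-24 h at 37 °C with shaking, OD600 was read.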

Staphylococcus aureus [17] = assay: Effect on survival of staphylococcus aureus (Smith) ip-infected mice at a concentration 20 mg/kg; assay type: functional; how it was run: as §5
Staphylococcus aureus [18] = assay: In vitro minimum inhibitory concentration against Staphylococcus aureus upon incubation at 37 degree C for 16 to 24 hr by dissolving in DMSO (1%); assay type: functional
Staphylococcus aureus [19] = assay: Effect on survival of staphylococcus aureus (Smith) ip-infected mice at 20 mg/kg; assay type: functional; how it was run: as §5
[20] = Maximum plasma concentration in mouse after intravenous administration at 20 mg/kg; assay type: ADME, organism-based; set-up: dose 20 mg/kg, route intravenous; how it was run: as §6
[21] = Half life in mouse after intravenous administration at 20 mg/kg; assay type: ADME, organism-based; set-up: dose 20 mg/kg, route intravenous; details: in vivo; how it was run: as §6
[22] = Maximum plasma concentration in mouse after subcutaneous administration at 20 mg/kg; assay type: ADME, organism-based; set-up: dose 20 mg/kg, route subcutaneous; details: sc; how it was run: as §4
[23] = Area under the plasma concentration curve determined in mouse after subcutaneous administration at 60 mg/kg; assay type: ADME, organism-based; set-up: dose 60 mg/kg, route subcutaneous; details: in vivo, sc; how it was run: as §4
[24] = Half life in mouse after subcutaneous administration at 20 mg/kg; assay type: ADME, organism-based; set-up: dose 20 mg/kg, route subcutaneous; details: in vivo, sc; how it was run: as §4
[25] = Maximum plasma concentration in mouse after subcutaneous administration at 60 mg/kg; assay type: ADME, organism-based; set-up: dose 60 mg/kg, route subcutaneous; details: sc; how it was run: as §4
[26] = Maximum time taken to reach Cmax was determined in mouse after subcutaneous administration at 20 mg/kg; assay type: ADME, organism-based; set-up: dose 20 mg/kg, route subcutaneous; details: in vivo, sc; how it was run: as §4
Staphylococcus aureus [27] = assay: In vitro minimum inhibitory concentration against Staphylococcus aureus (Smith) upon incubation at 37 degree C for 16 to 24 hr by dissolving in DMSO (1%); assay type: functional
[28] = Maximum time taken to reach Cmax was determined in mouse after subcutaneous administration at 60 mg/kg; assay type: ADME, organism-based; set-up: dose 60 mg/kg, route subcutaneous; details: in vivo, sc; how it was run: as §4

Row | Structure (SMILES) | MIC+/MIC- (Enterococcus faecalis [1]) | Ki [2] | MIC (Enterococcus faecium [4]) | MIC (Enterococcus faecium [5]) | MIC (Staphylococcus aureus [7]) | Activity (Staphylococcus aureus [11]) | AUC [12] | MIC+/MIC- (Staphylococcus aureus [13]) | AUC [15] | MIC (Enterococcus faecalis [16]) | Activity (Staphylococcus aureus [17]) | MIC (Staphylococcus aureus [18]) | further results
1 | CCc1cc(Nc2cc(=O)n(CCCCN3CCOCC3)c(=O)[nH]2)ccc1C.Cl | 2 | 52 nM | 10 µg/mL | 5 µg/mL | 10 µg/mL | 4 | 234 µg·min/mL | 1.7 | 406 µg·min/mL | 5 µg/mL | 5 | 10 µg/mL | half-life [3]: 111 min; AUC [6]: 922 µg·min/mL; Tmax [8]: 1 h; AUC [9]: 50.7 µg·h/mL; Cmax [10]: 7300 ng/mL; AUC [14]: 1610 µg·min/mL
2 | CCc1cc(Nc2cc(=O)n(CCCCN3CCOCC3)c(=O)[nH]2)ccc1C | 3.2 | – | 2.5 µg/mL (≈ 6.47 µM) | 5 µg/mL (≈ 12.9 µM) | 10 µg/mL (≈ 25.9 µM) | 2 | – | 2.3 | – | 5 µg/mL (≈ 12.9 µM) | – | 10 µg/mL (≈ 25.9 µM) | Activity (Staphylococcus aureus [19]): 4
3 | CCc1cc(Nc2cc(=O)n(CCCCO)c(=O)[nH]2)ccc1C | – | 55 nM | 5 µg/mL (≈ 15.8 µM) | 5 µg/mL (≈ 15.8 µM) | 5 µg/mL (≈ 15.8 µM) | 3 | 288 µg·min/mL | 7.5 | 466 µg·min/mL | 5 µg/mL (≈ 15.8 µM) | 5 | – | Cmax [20]: 53 µg/mL; half-life [21]: 33 min; Cmax [22]: 5100 ng/mL; AUC [23]: 1210 µg·min/mL; half-life [24]: 29.3 min; Cmax [25]: 13000 ng/mL; Tmax [26]: 15 min; MIC (Staphylococcus aureus [27]): 5 µg/mL (≈ 15.8 µM); Tmax [28]: 15 min
